Laboratory results reported in ChEMBL document CHEMBL4706680, “Small-Molecule HSP27 Inhibitor Abolishes Androgen Receptors in Glioblastoma” (J Med Chem, 2021).
Calls of active or inactive are those of the source. No cut-off for these calls is given here.

What was measured:
A 172 = assay: Antiproliferative activity against human A 172 cells assessed as reduction in cell viability incubated for 48 hrs by MTT assay; assay type: functional, cell-based; details: A 172, 48 h
In short: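 MTT assay; 3000 cells/well in RPMI 1640 or DMEM with 10% FBS, seeded 24 h, then exposed 48 h to a range of concentrations in DMSO (final ≤0.1%); vehicle controls. MTT 1 mg/mL for 2 h at 37 °C, dye dissolved in DMSO, absorbance 570 nm; eight replicates; IC50 by nonlinear regression.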

[1] = Toxicity in CD1 mouse assessed as decrease in body weight at 80 mg/kg/day, ip administered thrice weekly and observed at day 5 to 7; assay type: organism-based; details: in vivo, 72 h, time 3 day
In short: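 Male CD-1 mice, four per group, given 80 mg/kg in PBS IP three times weekly; vehicle DMSO. Mice were euthanized when toxicity signs appeared, otherwise at day 10. Body weight was recorded at first and last dosing days. Non-fasted cardiac blood was taken after euthanasia for an automated hematology analyzer.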

[2] = target: Heat shock protein beta-1 (Homo sapiens) (UniProt P04792); assay: Inhibition of HSP27 (unknown origin) chaperone activity assessed as increase in DTT-induced insulin aggregation at 10 uM incubated for 5 mins in absence of alpha-crystallin followed by addition of DTT and measured for 2 hrs for every 3 mins by microplate reader analysis; details: time 125.0 min
In short: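 Insulin aggregation assay in PBS at 10 μM, 0.1% DMSO. Insulin stock 1 mg/mL with or without α-crystallin stock 5 mg/mL was preincubated 5 min at 37 °C. Aggregation was started with DTT (1 M stock). A400 was read every 3 min for 2 h; three independent experiments, each in triplicate.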

[3] = target: Heat shock protein beta-1 (Homo sapiens) (UniProt P04792); assay: Inhibition of HSP27 in human U87 cells assessed as reduction in AR expression level at 50 to 100 nM by Western blot analysis; assay type: cell-based; details: dose 50-100 nM
In short: (§1)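 Cells were treated in six-well plates (with or without MG132 where stated), then lysed in RIPA with protease inhibitors. 50 μg protein was run on 10% SDS-PAGE and transferred to PVDF. Membranes were blocked in 5% milk/TBS-T, probed with AR or AR-V7 antibodies overnight at 4 °C, and detected by chemiluminescence. Densitometry was used; n = 3.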

T98G [4] = assay: Downregulation of PSA mRNA expression in human T98G cells at 25 nM incubated for 12 hrs by qRT-PCR analysis; assay type: functional, cell-based
In short: (§2)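 T98G and U87 cells, 2 × 10^5 per well, adhered overnight and were treated at 25 nM for 12 h. RNA was extracted with RiboZol and DNase I-treated. AR, PSA and NKX3.1 were measured by real-time PCR, normalized to 18S by 2−ΔΔCt, three replicates per cDNA.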

T98G [5] = assay: Downregulation of NKX3.1 mRNA expression in human T98G cells at 25 nM incubated for 12 hrs by qRT-PCR analysis; assay type: functional, cell-based; in short: as §2
U-87 MG [6] = assay: Antitumor activity against human U87 cells xenografted in NCR nude mouse assessed as reduction in tumor size at 20 mg/kg, ip administered thrice weekly for 14 days by vernier caliper method; assay type: functional, organism-based; details: U-87MG ATCC, time 14.0 day
In short: (§3)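 Male NCRNU nude mice, 5–6 weeks, 5 × 10^6 U87 cells in PBS injected subcutaneously into left and right flank (n = 4 mice, 8 tumors per group). Dosing began near 50 mm3: 20 mg/kg in PBS IP or oral, three times weekly for 14 days, vehicle DMSO. Calipers three times weekly, V = 2/3·d1·d2²; tumors weighed after CO2 euthanasia.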

[7] = target: Heat shock protein beta-1 (Homo sapiens) (UniProt P04792); assay: Inhibition of HSP27 in human T98G cells assessed as reduction in AR expression level at 100 nM incubated for 12 hrs by immunofluorescence analysis; assay type: cell-based
In short: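 T98G cells on coverslips, 24 h after seeding, were treated 12 h with 100 nM, DHT 10 nM, or both. Cells were fixed in 4% paraformaldehyde, permeabilized with 0.1% Triton X-100 and blocked with 1% BSA. They were stained 1 h each with AR and HSP27 primary and fluorescent secondary antibodies, with DAPI for nuclei.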

[8] = Toxicity in NCR nude mouse xenografted with human U87 cells assessed as change in body weight at 20 mg/kg, ip administered thrice weekly for 14 days; assay type: organism-based; details: in vivo, 336 h, time 14 day
In short: (§4)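 Male NCRNU nude mice, 5–6 weeks old, were given 5 × 10^6 U87 cells in 100 μL sterile PBS, injected subcutaneously into the left and right flanks. Dosing was 20 mg/kg in PBS, three times weekly for 14 days, with a DMSO vehicle group. Body weight was recorded three times weekly. Results are mean ± SD, n = 4 mice per group.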

[9] = Toxicity in NCR nude mouse xenografted with human U87 cells assessed as change in body weight at 20 mg/kg, po administered thrice weekly for 14 days; assay type: organism-based; details: in vivo, 336 h, time 14 day; in short: as §4
U-87 MG [10] = assay: Antitumor activity against human U87 cells xenografted in nude mouse assessed as reduction in tumor size at 20 mg/kg, po administered thrice weekly for 14 days by vernier caliper method; assay type: functional, organism-based; details: U-87MG ATCC, time 14.0 day; in short: as §3
U-87 MG [11] = assay: Antitumor activity against human U87 cells xenografted in nude mouse assessed as reduction in tumor weight at 20 mg/kg, ip administered thrice weekly for 14 days by vernier caliper method; assay type: functional, organism-based; details: U-87MG ATCC, time 14.0 day; in short: as §3
Mus musculus = assay: In vivo inhibition of HSP27 in human U87 cells xenografted in NCR nude mouse assessed as reduction in AR expression level in tumors at 20 mg/kg, ip administered thrice weekly for 14 days by Western blot analysis; assay type: functional, organism-based; details: time 14.0 day
In short: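 Tumors from U87 flank xenografts in male nude mice dosed at 20 mg/kg IP or orally three times weekly for 14 days. The two tumors of each mouse were pooled and homogenized in RIPA with protease inhibitors and PMSF. AR was then measured by western blot; n = 4.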

[12] = target: Heat shock protein beta-1 (Homo sapiens) (UniProt P04792); assay: Inhibition of HSP27 in human U87 cells assessed as induction of AR degradation at 25 to 100 nM by Western blot analysis; assay type: cell-based; details: dose 25-100 nM; in short: as §1
[13] = Dissociation constant, pKa of the compound; assay type: physicochemical

Heat shock protein beta-1 (Homo sapiens), sequence (P04792 whole entry): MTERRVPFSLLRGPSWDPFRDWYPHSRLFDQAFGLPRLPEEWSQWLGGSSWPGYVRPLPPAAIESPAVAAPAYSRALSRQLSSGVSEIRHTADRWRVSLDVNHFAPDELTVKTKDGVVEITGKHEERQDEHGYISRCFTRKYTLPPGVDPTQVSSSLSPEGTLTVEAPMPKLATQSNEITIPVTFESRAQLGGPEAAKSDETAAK

- inhibition [2]: inactive
- inhibition [3]: Active
- inhibition [7]: Active
- inhibition [12]: Active
- pKa [13]: 8.65
Structure (SMILES): COc1ccc(C(=O)Nc2ccc(NS(C)(=O)=O)c(OCc3cc(OC)ccc3OC)c2)cc1
- IC50 (A 172): 6.24 nM
- Activity [1]: Non-Toxic
- inhibition (T98G [4]): Active
- inhibition (T98G [5]): Active
- Activity (U-87 MG [6]): Active
- Activity [8]: Non-Toxic
- Activity [9]: Non-Toxic
- Activity (U-87 MG [10]): Active
- Activity (U-87 MG [11]): Active
- inhibition (Mus musculus): Active
